Source: PubChem (several laboratories)
Apaf1 inhib = blocks human Apaf-1 apoptosome activity. reconstituted apoptosome caspase-3 activity, DEVD-Rh110 fluorescence. inhibition, % at 20 µM. 330,000 tested, 0.71% active; active means inhibition of at least 40% at 20 µM;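 further: plate controls were DMSO wells for no effect and DEVD-CHO caspase inhibitor wells for full effect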
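Material: cell-free apoptosome with Apaf-1, procaspase-3 and caspase-9; Buffer or medium: Hepes pH 7.5 with detergent and BSA; Reagent: cytochrome c trigger plus (Z-DEVD)2-Rh110 caspase-3 substrate; Times: compound with Apaf-1, dATP, procaspase-3 30 min, then 50 min reaction, room temperature; Technique: Rh110 fluorescence intensity.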
PREPL inhibitor = human PREPL enzyme inhibition | Q4J6C6 | recombinant PREPL, fluorescence polarization activity-based probe | inhibition, % at 5.96 µM | 320,000 tested, 0.68% active | AID 2751;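 further: 0% = enzyme with DMSO and 100% = wells lacking enzyme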
Target sequence (Q4J6C6 whole entry, looked up): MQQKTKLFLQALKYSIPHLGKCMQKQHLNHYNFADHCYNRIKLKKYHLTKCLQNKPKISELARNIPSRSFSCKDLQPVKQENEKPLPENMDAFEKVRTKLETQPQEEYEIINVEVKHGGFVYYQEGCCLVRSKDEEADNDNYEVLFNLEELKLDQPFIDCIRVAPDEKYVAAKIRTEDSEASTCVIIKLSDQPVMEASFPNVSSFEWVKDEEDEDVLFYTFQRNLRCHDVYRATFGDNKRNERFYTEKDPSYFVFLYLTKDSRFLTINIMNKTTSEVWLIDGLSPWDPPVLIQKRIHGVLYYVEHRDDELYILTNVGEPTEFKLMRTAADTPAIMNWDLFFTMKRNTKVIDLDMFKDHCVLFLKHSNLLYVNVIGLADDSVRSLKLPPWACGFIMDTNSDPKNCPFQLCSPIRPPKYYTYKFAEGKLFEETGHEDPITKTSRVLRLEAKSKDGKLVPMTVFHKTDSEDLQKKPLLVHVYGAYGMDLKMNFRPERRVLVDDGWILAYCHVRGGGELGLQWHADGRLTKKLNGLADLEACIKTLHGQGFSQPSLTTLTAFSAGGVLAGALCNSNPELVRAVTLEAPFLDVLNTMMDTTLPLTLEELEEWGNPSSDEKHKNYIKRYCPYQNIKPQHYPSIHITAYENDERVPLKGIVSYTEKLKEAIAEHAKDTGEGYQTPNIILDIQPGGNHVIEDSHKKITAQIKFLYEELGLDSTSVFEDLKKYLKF
MEKK2mut PB1 HTS = signal of MEK5 binding to mutant human MEKK2 PB1 domain; bead flow cytometry, Alexa488-MEK5 binding to MEKK2 mutant; percent response, % at 10 µM; 290,000 tested, 0.35% active; AID 1530; in the data active means percent response above about 24%, passing the limit was not always enough
MEKK3 PB1 HTS = raises or lowers MEK5 binding to the human MEKK3 PB1 domain; binding response (% of control), % at 10 µM; bead-based flow cytometry, Alexa488-MEK5 binding to MEKK3; actives lie on both sides; 0 = blocked by unlabeled MEK5, 100 = vehicle; 290,000 tested, 1.4% active;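 active means binding response more than 3 SD above or below the average of its plate-row segment, actives on both sides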;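 further: Alexa488 bead fluorescence after subtracting the streptavidin-only scavenger bead signal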
UBC13 inh = human UBC13 polyubiquitination inhibition; 330,000 tested, 0.47% active; UBC13 polyubiquitin chain formation, TR-FRET; inhibition, % at 20 µM; AID 485273; P61088; in the data active means inhibition above about 45%, passing the limit was not always enough
MEKK2 WT-MEK5 = raises or lowers MEK5 binding to wildtype human MEKK2 PB1 domain; Q9Y2U5; binding response (% of control), % at 10 µM; 290,000 tested, 1.1% active; AID 1531; bead flow cytometry, Alexa488-MEK5 binding to MEKK2 WT; actives lie on both sides; in the data active means binding response below about 67% or above about 130%
PREPL confirm = confirmation of human PREPL enzyme inhibitors | 2,000 tested, 67% active | inhibition, % at 5.96 µM | shares compounds with PREPL inhibitor | recombinant PREPL, fluorescence polarization activity probe | AID 2803;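 further: 0% = protein with DMSO and 100% = wells lacking protein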
* marks the source's active call; other numbers are inactive results; nt = no result given; [ ] = dose if it differs, or a comment. A selection: hits, their analogues and other compounds. The true share with any hit is near 3.1%. Unless noted, no stated cut-off is given here; in the data, active means inhibition above about 43%; inactive means the rest.

SMILES | Apaf1 inhib | PREPL inhibitor | MEKK2mut PB1 HTS | MEKK3 PB1 HTS | UBC13 inh | MEKK2 WT-MEK5 | PREPL confirm
COc1ccc(Cc2cc(NCc3ccccc3)c3ncn(C(C)C)c3c2)cc1 | 35 | 35 | nt | nt | 23 | nt | nt
Cc1ccc(Nc2cc(C)c3c(O)cccc3n2)cc1C | 6 | 24 | 8 | 102 | 14 | 127 | nt
CCCN1CCc2c(sc(NC(=S)NC(=O)c3ccccc3)c2C#N)C1 | 23 | 61* | 8 | 95 | -59 | 0.0* | 26
CCN1CCCC1CNC(=O)c1ccc2c(c1)NC(=O)/C(=C\c1ccc(OC)c(OC)c1)S2 (centres undefined) | 33 | 56* | 25* | 91 | 23 | 153*[inhibitor] | 61*
C/C(=N\NC(=O)CSCc1ccccc1Br)c1cccc([N+](=O)[O-])c1 | -13 | 0 | 2 | 104 | -4 | 88 | nt
NNC(=O)c1cc2c(s1)-c1cc(Cl)ccc1SC2 | 21 | 2 | 3 | 102 | 14 | 99 | nt
COc1ccc(-c2cn(Cc3ccc(C(N)=O)cc3)c(CCN)n2)cc1 | 6 | 46* | nt | nt | 0 | nt | 41
COc1ccc(N2CCN(c3nc4c(C)cccn4c(=O)c3/C=C(\C#N)C(N)=O)CC2)cc1 | 22 | 54* | 1 | 102 | 9 | 103 | 53*
CCOC(=O)c1c(C)[nH]c(O)c1C=Nc1ccc(Cl)cc1 | 15 | 41 | 3 | 110 | -23 | 117 | nt
O=C(NC(c1ccccc1)c1ccccc1)C1CCCN(S(=O)(=O)c2cnc[nH]2)C1 (centres undefined) | -3 | -10 | 6 | 116 | 0 | 112 | nt
CC(C)(C)c1ccc(S(=O)(=O)NNC(=O)c2cc3ccccc3[nH]2)cc1 | 19 | -45 | 4 | 111 | -8 | 104 | nt
Cc1csc(=O)n1CCC(=O)OCC(=O)NNC(=O)c1ccc(Cl)cc1 | 6 | nt | nt | nt | -3 | nt | nt
CC(C)(C)[C@@H]1COC(=O)[C@@H](Cc2ccc(F)cc2)CC/C=C\C[C@@H](CC(=O)N(CCO)Cc2ccccc2)C(=O)N1 | 21 | 55* | nt | nt | 6 | nt | 50*
COc1ccc(CCNC(=O)c2cc3c(=O)n4cccc(C)c4nc3n(CCCN3CCOCC3)c2=N)cc1 | 6 | 53* | 3 | 105 | 4 | 112 | 56*
Clc1ccc(CNc2ccc(N3CCN(Cc4ccccc4)CC3)cc2)cc1 | 8 | 48* | 7 | 110 | 0 | 123 | 49*
CCCOc1ccc(C(=O)Nc2ccc3c(c2)OCO3)cc1 | 11 | 22 | 11 | 111 | 8 | 109 | nt
COc1cc2c(cc1OC)CN(CC(=O)Nc1cccc(C(F)(F)F)c1)CC2 | 12 | 7 | 9 | 107 | 6 | 113 | nt
Cc1cc(NS(=O)(=O)c2ccc(Nc3nc(-c4sc(NC(=O)c5ccccc5)nc4C)cs3)cc2)no1 | 28 | 66* | -2 | 97 | -3 | 91 | 63*
Cn1cnc(C(=O)N2CCN(c3ccccc3)CC2)c1C(=O)N1CCN(c2ccccc2)CC1 | 5 | 45* | nt | nt | 5 | nt | 40
C(=N\Nc1nc2ccccc2[nH]1)/c1cccc2cccnc12 | 24 | 63* | 27 | 96 | -13 | 112 | 53*
O=C(C[C@H]1C/C=C\CC[C@H](Cc2ccc(F)cc2)C(=O)OC[C@H]2CCCN2C1=O)N[C@@H](CO)Cc1ccccc1 | 15 | 61* | nt | nt | 14 | nt | 53*
CCOC(=O)C1CCN(CC(O)COc2ccc(C(C)(C)C)cc2)CC1 (centres undefined) | -5 | 8 | 1 | 98 | 16 | 104 | nt
CCOC(=O)C1=C(CS(=O)(=O)c2ccc(C)cc2)NC(=O)NC1c1cc(OC)c(OC)c(OC)c1 (centres undefined) | 1 | 45* | -2 | 101 | -11 | 106 | 40
O=C1NN(c2ccccc2)C(=O)/C1=C\c1cccc(OC(=O)c2cccs2)c1 | 28 | 57* | 17 | 106 | -19 | 110 | 34
Cc1cc(N2CCN(C)CC2)nc2ccc(NC(=O)CCC(=O)N3CCN(c4ccc([N+](=O)[O-])cc4)CC3)cc12 | 9 | 66* | 13 | 104 | -15 | 120 | 60*
SMILES | Apaf1 inhib | PREPL inhibitor | MEKK2mut PB1 HTS | MEKK3 PB1 HTS | UBC13 inh | MEKK2 WT-MEK5 | PREPL confirm
Cc1ccc(N2C(=O)C(Cl)=C(N3CCOCC3)C2=O)c(C)c1 | 1 | 9 | 0 | 103 | -4 | 105 | nt
CCn1c(N2CCN(S(=O)(=O)c3ccc(OC)cc3)CC2)nc2ccccc21 | 12 | -1 | 3 | 106 | 12 | 108 | nt
Cc1nc2ccc(NC(=O)c3cnc(Cl)c(Cl)c3)cc2s1 | 8 | -5 | 7 | 106 | 4 | 107 | nt
CC(C)CCN1CCC(Cc2ccccc2)(NC(=O)c2ccccc2)C1=O (centres undefined) | 3 | 7 | nt | nt | 8 | nt | nt
CN1CCN(CCC(=O)Nc2ccc3c(c2)OCO3)CC1 | 12 | 2 | 4 | 104 | 5 | 105 | nt
CCc1ccc(CNc2ccc(N3CCN(C(C)=O)CC3)cc2)cc1 | 17 | 66* | 9 | 102 | -8 | 107 | 57*
CC(C)(C)[C@@H]1COC(=O)[C@H](Cc2ccc(F)cc2)C/C=C\C[C@@H](CC(=O)N(CCO)Cc2ccccc2)C(=O)N1 | 26 | 48* | nt | nt | 9 | nt | 46*
NCCCn1c(C(=O)c2cc(Cl)c(N)c(Cl)c2)c2ccc([N+](=O)[O-])cc2[n+]1[O-] | 34 | 61* | nt | nt | 15 | nt | 69*
CN1C(=O)C(=O)N(CC(=O)Nc2ccccc2OC(F)F)C1=O | -7 | -2 | nt | nt | 8 | nt | nt
CCn1c(SCC(=O)NCCCN2CCCC2=O)nnc1-c1cccc(C)c1 | 1 | nt | nt | nt | -4 | nt | nt
CCN(CC(=O)NCc1cccs1)C(=O)Cc1ccc(C)c(C)c1 | 12 | 4 | nt | nt | -10 | nt | nt
C(=N\Nc1nc2ccccc2[nH]1)/c1c[nH]c2ccccc12 | -6 | 49* | 11 | 105 | 1 | 155* | 54*
O=c1[nH]c(CN2CCN(c3ccc([N+](=O)[O-])cc3)CC2)nc2ccsc12 | 0 | 46* | 4 | 103 | -10 | 102 | 29
O=C(Cc1ccccc1)Nc1ccc(N2CCCC2)cc1 | 31 | 60* | 2 | 101 | 7 | 99 | 15
Nc1c(Cl)ncnc1N/N=C/c1ccc2ccccc2n1 | nt | 64* | -2 | 108 | nt | 91 | 53*
Cn1c(N2CCOCC2)nc2c1c(=O)n(Cc1ccc(Cl)c(Cl)c1)c(=O)n2C | 1 | 44* | 7 | 105 | 9 | 102 | 26
O=C(Nc1ccc2c(c1)OCCO2)c1cccc2nc3ccccc3nc12 | 17 | 49* | 0 | 96 | -8 | 91 | 60*
